Screens: PubChem BioAssay, several laboratories
Hits are enriched below; roughly 3.1% of the tested compounds scored in any of these assays.
ADAM10 inh – inhibits human ADAM10. recombinant ADAM10, EDANS/DABCYL FRET peptide cleavage, 3 h. inhibition, % at 7 µM. hit rate 0.62% among 370,000. O14672;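 active = inhibition above a per-campaign cutoff equal to the mean of compounds falling between control-based bounds plus 3 SD, cut at about 20% in these data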
Target sequence (O14672 214-748 limits assumed): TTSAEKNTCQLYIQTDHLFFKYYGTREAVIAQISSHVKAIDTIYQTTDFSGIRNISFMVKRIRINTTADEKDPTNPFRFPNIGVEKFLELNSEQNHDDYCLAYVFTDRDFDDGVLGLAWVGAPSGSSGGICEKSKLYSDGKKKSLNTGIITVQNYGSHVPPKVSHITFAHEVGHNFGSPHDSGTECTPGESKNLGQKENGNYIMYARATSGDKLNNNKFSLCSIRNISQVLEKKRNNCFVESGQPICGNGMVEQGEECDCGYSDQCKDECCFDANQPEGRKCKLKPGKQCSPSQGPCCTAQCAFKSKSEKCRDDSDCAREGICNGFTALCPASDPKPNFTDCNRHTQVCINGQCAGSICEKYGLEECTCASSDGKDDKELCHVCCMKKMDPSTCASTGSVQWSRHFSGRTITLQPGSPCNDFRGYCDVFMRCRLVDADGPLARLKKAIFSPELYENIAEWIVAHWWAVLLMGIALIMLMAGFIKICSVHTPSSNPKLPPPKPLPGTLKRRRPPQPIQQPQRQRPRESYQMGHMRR
Hep lipid drop – modulators of hepatic lipid droplet formation. AML12 mouse hepatocytes, oleate lipid droplets, BODIPY imaging. inhibition, % at 6.5 µM. AID 1656. hit rate 0.4% among 240,000;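 active = lipid droplet intensity inhibited by at least 50%, with more than 500 cells counted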
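Technique: fluorescence imaging, 20x objective, two fields per well / Assay system: AML12 hepatocytes (mouse) / Measure: % inhibition of lipid droplet signal / Doses: 6.5 µM single-point dosing / Incubation: overnight exposure / Reagent: 100 µM oleic acid challenge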
aDG glyco act – alpha-DG glycosylation activation. Pro5-aDG cells, alpha-DG glycosylation AlphaScreen (IIH6); 0% Pro5, 100% B10-LARGE cell signal. activation, % at 10 µM. hit rate 0.22% among 360,000;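 active = activation of at least 8% versus controls, or a plate z-score of at least 8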;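 also: Pro5 are CHO cells carrying HIG-tagged alpha-DG that lacks glycosylation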
MPTP block – inhibitors of mitochondrial permeability transition pore; isolated mouse mitochondria, Ca2+ swelling absorbance, 30 min; inhibition, % at 10 µM; hit rate 1.4% among 360,000;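 active = inhibition of 50% or more, scaled per plate between neutral and stimulator controls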
V-ATPase pHluor – alters yeast V-ATPase proton transport | AID 504577 | hit rate 0.37% among 350,000 | S. cerevisiae, pHLuorin cytosolic pH fluorescence | response, % at 10 µM; in the data active = response mostly above about 7.3%, no sharp cut-off; inactive = mostly below about 5.4%; also: actives read high
ADAM17 inh – ADAM17 inhibition, QFRET primary screen. P78536. recombinant ADAM17, EDANS/DABCYL FRET peptide cleavage. inhibition, % at 6.95 µM. hit rate 0.83% among 370,000;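 active = inhibition above the mean of compounds lying between control limits plus 3 SD, set per campaign, cut at about 8.5% in these data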
ADAM10 confirm – human ADAM10 inhibition, confirmation | shares compounds with ADAM10 inh | inhibition, % at 6.95 µM | AID 743208 | ADAM10 QFRET peptide cleavage, EDANS fluorescence | hit rate 1% among 2,100;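 active = inhibition above about 20% chosen separately for each screening run, limit read from the data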
ADAM17 ctr – ADAM17 inhibition, counter-screen for ADAM10 exosite hits; shares compounds with ADAM10 inh; ADAM17 QFRET peptide cleavage, EDANS fluorescence; inhibition, % at 6.95 µM; hit rate 0.5% among 2,100; AID 743214;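 active = mean triplicate inhibition above the solvent-only control wells' mean plus 3 SD, cut at about 12% in these data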
ADAM10 counter – ADAM10 inhibition, counter-screen for ADAM17 exosite hits; hit rate 47% among 2,900; recombinant ADAM10, EDANS/DABCYL FRET peptide cleavage, 3 h; inhibition, % at 6.95 µM; shares compounds with ADAM17 inh; AID 743256;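 active = mean inhibition over the triplicate runs exceeds the activity threshold set in the earlier primary screen, cut at about 20% in these data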
ADAM17 confirm – confirmation of inhibitors of human ADAM17; shares compounds with ADAM17 inh; recombinant ADAM17, EDANS/DABCYL QFRET peptide cleavage; inhibition, % at 6.95 µM; hit rate 65% among 2,900;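 active = mean inhibition across replicates above the hit cutoff set in the primary screen, cut at about 8.5% in these data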
A number is an active result; . = inactive; / = no result given.

SMILES	ADAM10 inh	Hep lipid drop	aDG glyco act	MPTP block	V-ATPase pHluor	ADAM17 inh	ADAM10 confirm	ADAM17 ctr	ADAM10 counter	ADAM17 confirm
CCCNC(=O)c1cc2c(c(-c3cccc(-c4ccc(F)cc4)c3)n1)[C@@H](CCO)N(S(=O)C(C)(C)C)C2 (stereo partly specified)	.	/	.	.	/	.	/	/	/	/
Cn1nc(C(C)(C)C)cc1C(=O)N1CCCCC1c1cc(C(=O)Nc2cccc3c2CCCC3)no1 (stereo unspecified)	21.4	/	.	.	/	12.2	.	.	.	9.2
CCOc1ccc(N(CC(=O)NCc2ccccc2Cl)S(=O)(=O)c2c(C)noc2C)cc1	.	.	.	.	.	.	/	/	/	/
CCC[C@H]1[C@@H](NC(=O)c2cccc(C)c2)CC[C@@]23CCCN2C(=O)CCC[C@@H]13	.	/	/	/	/	.	/	/	/	/
C=CC[C@@H](CC(=O)N(CCO)Cc1ccccc1)C(=O)N[C@@H](COC(=O)[C@@H](CC=C)CC(=O)OC(C)(C)C)Cc1c[nH]c2ccccc12	45	/	.	.	.	22	.	.	41	21
OCCN(Cc1ccccc1)CC(O)COc1ccc(-c2ccccc2)cc1 (stereo unspecified)	29.9	.	.	.	.	13.4	.	.	30.8	15.6
COc1ccc(OC(F)(F)F)cc1CC1(C)C(=O)Nc2ccc(S(=O)(=O)NC3CCCCC3)cc21 (stereo unspecified)	23	/	.	.	/	10	.	.	40	18
COc1ccc(OC)c(NC(=O)COC(=O)Cc2ccc(-c3ccccc3)cc2)c1	28	.	.	.	.	15	.	.	.	13
CC(C)C[C@H](NC(=O)c1nc[nH]c1C(=O)NCc1ccc(CNC(=O)OC(C)(C)C)cc1)C(=O)OC(C)(C)C	24	.	.	.	.	16	.	.	52	25
CCCCCCCCN1C(=O)[C@@H](CC(=O)NCC23CC4CC(CC(C4)C2)C3)C[C@@]2(C(=O)OC)C1=C[C@H](COCc1ccccc1)O[C@@H]2C	.	/	/	/	/	.	/	/	/	/
Cc1ccc(S(=O)(=O)Nc2ccc(N3CCCCC3)cc2)cc1	.	.	.	.	.	.	/	/	/	/
C[C@@H]1CN([C@H](C)CO)C(=O)c2cc(NC(=O)Nc3ccc(C(F)(F)F)cc3)ccc2O[C@H]1CN(C)S(=O)(=O)c1ccccc1	28	/	.	.	.	11	.	.	28	16
CCCCNC(=O)C1(C(C)=O)CC(C(=O)OCC)=NO1 (stereo unspecified)	.	/	/	/	/	.	/	/	/	/
Cc1ccc(C(=O)OCc2ccc3c(c2)OCO3)cc1S(=O)(=O)N1CCCCC1	21	.	.	.	.	13	.	.	.	9.4
COC(=O)[C@]12C[C@H](CC(=O)NCc3cccc(C(F)(F)F)c3)C(=O)N(CCC3=CCCCC3)C1=C[C@H](C(C)C)O[C@@H]2C1CC1	.	/	/	/	/	.	/	/	/	/
COc1cccc(NC(=O)C(Sc2nnc(Nc3ccccc3C)s2)c2ccccc2)c1 (stereo unspecified)	33	.	.	.	.	14	.	.	29	15
Cc1ccc(OCc2n[nH]c(=S)n2C2CCCCC2)cc1	.	.	.	.	.	.	/	/	/	/
Cc1ccc(C(=O)Nc2ccccc2C(=O)NCc2ccco2)cc1S(=O)(=O)N1CCCCC1	25.1	.	.	.	.	9.6	.	.	34.6	20.4
CCCCNC(=O)C[C@@H]1C[C@@]2(C(=O)OCC)CCCC=C2N(Cc2ccc(Cl)cc2Cl)C1=O	.	/	.	.	/	.	/	/	/	/
COC(=O)c1cc(C(C)c2c[nH]c3ccccc23)n2ccccc12 (stereo unspecified)	.	/	/	/	/	.	/	/	/	/
O=S(=O)(c1c(F)cccc1F)N(CCc1ccc(F)cc1)C[C@@H](O)COCc1ccccc1	27	/	.	.	.	15	.	.	39	19
O=C(N1CCOCC1)N1CC[C@H]2[C@H](CCCN2Cc2cc(F)cc(F)c2)C1	.	/	/	/	/	.	/	/	/	/
O=C(CNS(=O)(=O)c1cc2ccccc2s1)N1CCN(c2ccccn2)CC1	.	/	/	/	/	.	/	/	/	/
C=CC[C@@H](CC(=O)N[C@@H](CO)Cc1ccccc1)C(=O)N[C@H](COC(=O)[C@@H](CC=C)CC(=O)OC(C)(C)C)Cc1c[nH]c2ccccc12	26	/	.	.	.	8.7	.	.	39	18
C[C@@H](NC(=O)c1nc[nH]c1C(=O)NCc1ccc(CNC(=O)OC(C)(C)C)cc1)c1ccccc1	45	/	.	.	.	17	.	.	22	16
SMILES	ADAM10 inh	Hep lipid drop	aDG glyco act	MPTP block	V-ATPase pHluor	ADAM17 inh	ADAM10 confirm	ADAM17 ctr	ADAM10 counter	ADAM17 confirm
O=C(CSc1nc(-c2ccccc2)c(-c2ccccc2)o1)N1CCCCC1	.	/	.	.	.	.	/	/	/	/
CCOc1ccc(-c2nc(N)ncc2Oc2cccc(OC)c2)c(O)c1	.	.	.	.	.	.	/	/	/	/
CCN(CC)c1c2c(nc3ncnn13)CCCC2	.	/	/	/	/	.	/	/	/	/
Cc1cc2nc3c(=O)n(CCc4ccccc4)c(=O)[nH]c3nc2cc1N	.	.	.	.	.	.	/	/	/	/
COc1ccc(NC(=O)CN(C)C(=O)c2cn(-c3ccccc3)nc2-c2ccc(Cl)cc2)cc1	20	/	.	.	.	10	.	.	38	18
O=S(=O)(c1cccs1)N1CCN(CCOc2ccc(Cl)cc2)CC1	.	/	.	.	.	.	/	/	/	/
CCOc1ccc(S(=O)(=O)N(CC(=O)Nc2cc(C)on2)Cc2ccccc2Cl)cc1	29	/	.	.	.	16	.	.	.	.
Cc1c(C(=O)NCCC2=CCCCC2)oc2ccc(S(=O)(=O)N3CCC4(CC3)OCCO4)cc12	21.6	.	.	.	.	8.9	.	.	.	10.3
CN(c1ccc(OCC(=O)OCC(=O)Nc2ccc(Br)cc2)cc1)S(=O)(=O)c1cccs1	20.1	.	.	.	.	12.1	.	.	30.7	16.1
CS(=O)(=O)c1nc(-c2ccc(Br)cc2)cs1	.	/	/	/	/	.	/	/	/	/
COc1ccc(OC)c(NC(=O)Nc2cccc3ccccc23)c1	.	.	.	.	.	.	/	/	/	/
Cc1ccccc1N=C1SC(CC(=O)Nc2ccc3ccccc3c2)C(=O)N1Cc1ccccn1 (stereo unspecified)	39	.	.	.	.	15	.	.	37	22
CCOC(=O)[C@@]12CN(C(=O)OC(C)(C)C)CC=C1N(Cc1ccc(OC)cc1)C(=O)[C@H]2CC(=O)N1CCC(c2ccccc2)CC1	.	/	/	/	/	.	/	/	/	/
COc1cc(O)c(CC=C(C)C)c(O)c1C(=O)CCc1ccc(O)cc1	24	.	.	.	.	12	.	.	52	26
